Assay results as given in paper PMC2882528 (Molecular pharmaceutics, 2010).

How the values were obtained:
Format in all cases: cell-based, rat
[1] = system: IEC-6 stable cell line expressing SEAP; experiment: SEAP enzyme activity assay; conditions: ritonavir 15 µM; VC 15 µg/ml, VE 20 µg/ml, EL 20 µg/ml, OA 10 µg/ml; 24 h
Summary of the method: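 An IEC-6 line stably transfected with pSEAP reporter plasmid is treated for 24 h with test compound (15 µM) alone or with individual antioxidant. DMSO is the vehicle control and thapsigargin 100 nM is the ER-stress reference. Secreted alkaline phosphatase activity is expressed as percent of vehicle control. Results are mean ± SD of 3 independent experiments.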

IEC-6 cells = experiment: Measurement of intracellular ROS; conditions: ritonavir 15 µM, VC 15 µg/ml, EL 20 µg/ml, OA 10 µg/ml, 4 h
Summary of the method: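 IEC-6 rat intestinal epithelial cells (passages 15-20; DMEM, 10% FBS, 0.1 U/mL insulin, penicillin/streptomycin, 37 °C, 5% CO2) in 12-well plates are exposed for 4 h to test compound with or without antioxidant, all in DMSO. One fraction is used for protein. The other is lysed in 0.1 N NaOH/50% methanol and centrifuged, and fluorescence is read at ex 485/em 520 nm. Results are mean ± SD of 3 independent experiments.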

CHOP = experiment: Western blot analysis of CHOP; conditions: IEC-6 cells, 4 h; for Effect of antioxidant on ritonavir-induced CHOP expression: ritonavir 15 µM

Row | Compound | Effect of antioxidant on ritonavir-induced inhibition of SEAP activity [1] | Effect of antioxidant on ritonavir-induced ROS production (IEC-6 cells) | Effect of antioxidant on ritonavir-induced CHOP expression (CHOP) | CHOP expression (CHOP; 15 µM)
1 | CCCCCCCC/C=C\CCCCCCCC(=O)O [oleic acid] | significantly inhibited | able to reduce | significantly reduced | –
2 | CC(C)c1nc(CN(C)C(=O)N[C@H](C(=O)N[C@@H](Cc2ccccc2)C[C@H](O)[C@H](Cc2ccccc2)NC(=O)OCc2cncs2)C(C)C)cs1 [ritonavir, reference compound] | – | – | – | significantly induced
3 | O=C1O[C@H]([C@@H](O)CO)C(O)=C1O [vitamin C] | significantly inhibited | able to reduce | significantly reduced | –
4 | vitamin E | significantly inhibited | – | less effect | –
5 | CCCCC/C=C\C/C=C\CCCCCCCC(=O)OCC [ethyl linoleate] | significantly inhibited | able to reduce | significantly reduced | –
